The values below come from ChEMBL document CHEMBL1122581, “Antiviral activity of C-5 substituted tubercidin analogues” (1984).

What all share (assay type): functional
One assay concerns Human alphaherpesvirus 1. The assay is described as follows: Concentration required to reduce HSV-1 (KOS) induced cytopathogenicity by 50% in primary rabbit kidney cell cultures. (In general: Cytopathic effects are the visible damage that an infection or toxin causes in cultured cells.)
The next assay concerns HeLa. Description: Concentration required to cause a microscopically detectable alteration in cell morphology in HeLa cell cultures. As to conditions: Homo sapiens, read-out: Min cytotoxic concentration. The procedure, abridged:
(§1)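 Uninfected cell monolayers were run in parallel with the antiviral assays and exposed to compound for the same period as the infected cultures. The end point was the lowest concentration giving a microscopically detectable disruption of normal cell morphology.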

A further assay concerns Human alphaherpesvirus 2. Description: Concentration required to reduce HSV-2 (G) induced cytopathogenicity by 50% in primary rabbit kidney cell cultures.
For the next assay, the system named is L1210. The assay is described as follows: Dose required to inhibit proliferation of L-1210 Cells by 50%. As to conditions: Mus musculus, read-out: ID50 (the source's name). An outline of the steps: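 Inhibition of proliferation of murine leukemia L-1210 cells in exponential growth phase. ID50 is the dose inhibiting cell proliferation by 50%, given plus or minus standard deviation.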

For another assay, the species on record is Oryctolagus cuniculus. The assay is described as follows: Concentration required to cause a microscopically detectable alteration in cell morphology in primary rabbit kidney cell cultures. To be noted: read-out: Min cytotoxic concentration. The procedure, abridged:
as §1

Assay [1] deals with Coxsackievirus B4. Description: Concentration required to reduce coxsackie virus B4 induced cytopathogenicity by 50% in vero cell cultures. As to conditions: Enterovirus B.
Assay [2] concerns Coxsackievirus B4. The assay is described as follows: Concentration required to reduce coxsackie virus 4 induced cytopathogenicity by 50% in HeLa cell cultures. As to conditions: Enterovirus B.
The test system of another assay is Human respirovirus 3. The assay is described as follows: Concentration required to reduce parainfluenza virus type 3 induced cytopathogenicity by 50% in vero cell cultures.
In a further assay the test system is Poliovirus 1. Description: Concentration required to reduce polio virus type 1 induced cytopathogenicity by 50% in HeLa cell cultures. As to conditions: Enterovirus C.
The test system of another assay is Vero. The assay is described as follows: Concentration required to cause a microscopically detectable alteration in cell morphology in vero cell cultures. To be noted: Chlorocebus sabaeus, read-out: Min cytotoxic concentration. An outline of the steps: as §1
For a further assay, the system named is Sindbis virus. Description: Concentration required to reduce sindbis virus induced cytopathogenicity by 50% in vero cell cultures.
Assay [3] deals with Vesicular stomatitis virus. The assay is described as follows: Concentration required to reduce vesicular stomatitis virus induced cytopathogenicity by 50% in primary rabbit kidney cell cultures.
For assay [4], the system named is Mammalian orthoreovirus 1. Description: Concentration required to reduce reovirus type 1 induced cytopathogenicity by 50% in vero cell cultures.
For assay [5], the system named is Vesicular stomatitis virus. Description: Concentration required to reduce vesicular stomatitis virus induced cytopathogenicity by 50% in HeLa cell cultures.

The structures appear in SMILES notation. ≈ marks a conversion by molar mass, not a printed value. Where only a bound is given, the exact number is not on record here.

For the compound `Nc1ncnc2c1c(/C=C/Br)cn2C1O[C@H](CO)[C@@H](O)[C@H]1O` (stereo partly drawn), the MIC in the assay on Human alphaherpesvirus 1 is > 1 µg/mL; against Human alphaherpesvirus 2 it was > 1 µg/mL; in the assay with Coxsackievirus B4 [1], > 1 µg/mL; in the assay with Coxsackievirus B4 [2] it was > 1 µg/mL; in the assay with Human respirovirus 3, 1 µg/mL (≈ 2.69 µM); against Poliovirus 1, > 1 µg/mL. Besides, the MIC is > 1 µg/mL in the assay with Sindbis virus, > 1 µg/mL in assay [3], 1 µg/mL (≈ 2.69 µM) in assay [4] and > 1 µg/mL in [5]. Also, the results for the MCC in the assay with HeLa, in the assay listed under Oryctolagus cuniculus and in the assay on Vero were 4 µg/mL, > 4 µg/mL and 4 µg/mL, respectively. Further, the IC50 with L1210 came to 7.84 µg/mL (≈ 21.1 µM).

For `Nc1ncnc2c1c(Cl)cn2[C@@H]1O[C@H](CO)[C@@H](O)[C@H]1O`, the MIC in the assay with Human alphaherpesvirus 1 was > 1 µg/mL; in the assay with Human alphaherpesvirus 2 it was > 1 µg/mL; in the assay with Coxsackievirus B4 [1] it was > 1 µg/mL; with Coxsackievirus B4 [2] it was > 0.4 µg/mL; in the assay on Human respirovirus 3, > 1 µg/mL; with Poliovirus 1, 1 µg/mL (≈ 3.33 µM). Further, the MIC is > 1 µg/mL in the assay on Sindbis virus, > 1 µg/mL in [3], 0.7 µg/mL (≈ 2.33 µM) in assay [4] and > 1 µg/mL in assay [5]. Moreover, the MCC in the assay on HeLa, in the assay listed under Oryctolagus cuniculus and in the assay with Vero was 4 µg/mL each time. Moreover, the IC50 in the assay on L1210 was 0.014 µg/mL (≈ 0.0466 µM).

On to `N#C/C=C/c1cn(C2O[C@H](CO)[C@@H](O)[C@H]2O)c2ncnc(N)c12` (stereo partly drawn), for which the MIC is 2 µg/mL (≈ 6.3 µM) with Human alphaherpesvirus 1; 20 µg/mL (≈ 63 µM) in the assay on Human alphaherpesvirus 2; > 10 µg/mL in the assay on Coxsackievirus B4 [1]; 1 µg/mL (≈ 3.15 µM) in the assay with Coxsackievirus B4 [2]; 7 µg/mL (≈ 22.1 µM) against Human respirovirus 3; 4 µg/mL (≈ 12.6 µM) with Poliovirus 1. Moreover, the MIC with Sindbis virus was > 40 µg/mL; in assay [3], 20 µg/mL (≈ 63 µM); in assay [4], 20 µg/mL (≈ 63 µM); in [5] it was 0.4 µg/mL (≈ 1.26 µM). In addition, the MCC with HeLa worked out at 4 µg/mL; in the assay listed under Oryctolagus cuniculus, 100 µg/mL; in the assay with Vero, 100 µg/mL. In the assay on L1210, the IC50 was 1.36 µg/mL (≈ 4.29 µM).

As for `C/C=C/Cc1cn(C2O[C@H](CO)[C@@H](O)[C@H]2O)c2ncnc(N)c12` (stereo partly drawn), the MIC against Human alphaherpesvirus 1 is 20 µg/mL (≈ 62.4 µM); in the assay with Human alphaherpesvirus 2, 150 µg/mL (≈ 468 µM); in the assay with Coxsackievirus B4 [1], 2 µg/mL (≈ 6.24 µM); with Coxsackievirus B4 [2], 0.2 µg/mL (≈ 0.624 µM); in the assay on Human respirovirus 3, > 1 µg/mL; in the assay on Poliovirus 1, 0.2 µg/mL (≈ 0.624 µM). Also, the MIC in the assay on Sindbis virus was > 40 µg/mL; in [3] it was > 40 µg/mL; in [4], 2 µg/mL (≈ 6.24 µM); in [5], 0.07 µg/mL (≈ 0.219 µM). For the same compound, the figures for the MCC in the assay with HeLa, in the assay filed under Oryctolagus cuniculus and in the assay with Vero were 1 µg/mL, 200 µg/mL and 100 µg/mL, respectively. Moreover, the IC50 with L1210 worked out at 0.63 µg/mL (≈ 1.97 µM).

For `Nc1ncnc2c1cc(Br)n2C1O[C@H](CO)[C@@H](O)[C@H]1O` (stereo partly drawn), the MIC was > 400 µg/mL against Human alphaherpesvirus 1; > 400 µg/mL with Human alphaherpesvirus 2; 70 µg/mL (≈ 203 µM) against Coxsackievirus B4 [1]; > 200 µg/mL against Coxsackievirus B4 [2]; 70 µg/mL (≈ 203 µM) in the assay with Human respirovirus 3; 150 µg/mL (≈ 435 µM) in the assay with Poliovirus 1. Besides, the MIC in the assay with Sindbis virus was > 200 µg/mL; in assay [3], 300 µg/mL (≈ 869 µM); in assay [4], 70 µg/mL (≈ 203 µM); in assay [5], 400 µg/mL (≈ 1160 µM). The MCC in the assay with HeLa was 400 µg/mL; in the assay listed under Oryctolagus cuniculus, > 400 µg/mL; in the assay with Vero, 400 µg/mL. In addition, in the assay on L1210, the IC50 came out at 36.5 µg/mL (≈ 106 µM).

In the case of `Nc1nccc2c1ncn2[C@@H]1C[C@H](CO)[C@H](O)C1O` (stereo partly drawn), the MIC is > 400 µg/mL in the assay on Human alphaherpesvirus 1; 300 µg/mL (≈ 1140 µM) with Human alphaherpesvirus 2; 2 µg/mL (≈ 7.57 µM) against Coxsackievirus B4 [1]; > 400 µg/mL with Coxsackievirus B4 [2]; 2 µg/mL (≈ 7.57 µM) against Human respirovirus 3; > 400 µg/mL in the assay with Poliovirus 1. Besides, the MIC amounted to 20 µg/mL (≈ 75.7 µM) against Sindbis virus, 0.07 µg/mL (≈ 0.265 µM) in [3], 2 µg/mL (≈ 7.57 µM) in assay [4] and 0.7 µg/mL (≈ 2.65 µM) in assay [5]. Besides, the MCC in the assay on HeLa was > 400 µg/mL; in the assay listed under Oryctolagus cuniculus, > 200 µg/mL; with Vero it was > 100 µg/mL.
